Results published in PMC9302689 (British Journal of Clinical Pharmacology, 2022).

Test system: healthy male subjects
Experiment: NeuroCart pupillometry
Assay type: in vivo, human
Conditions: 12-hour post-dose period
Summary of the method: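 In healthy men given a single dose or placebo, both eyes were photographed simultaneously with the head in a support. This was done twice pre-dose and at 0.5–10 h post-dose. Change from baseline over 12 h was analysed by MMRM against pooled placebo, with baseline as covariate.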

CN1CCC23CCCCC2C1Cc1ccc(C(N)=O)cc13 (stereo not drawn) [ALKS 7119, (9α, 13α)‐17‐methylmorphinan‐3‐carboxamide]
Left pupil/iris ratio, LSM CFB (3 mg single oral dose): 0.01
Right pupil/iris ratio, LSM CFB (3 mg single oral dose): 0.02
Left pupil/iris ratio, LSM CFB (10 mg single oral dose): 0.04
Right pupil/iris ratio, LSM CFB (10 mg single oral dose): 0.03
Left pupil/iris ratio, LSM CFB (25 mg single oral dose): 0.04
Right pupil/iris ratio, LSM CFB (25 mg single oral dose): 0.03
Left pupil/iris ratio, LSM CFB (50 mg single oral dose): 0.05
Right pupil/iris ratio, LSM CFB (50 mg single oral dose): 0.07
Left pupil/iris ratio, LSM CFB (75 mg single oral dose): 0.04
Right pupil/iris ratio, LSM CFB (75 mg single oral dose): 0.03
Left pupil/iris ratio, LSM CFB (100 mg single oral dose): 0.04
Right pupil/iris ratio, LSM CFB (100 mg single oral dose): 0.05
Left pupil/iris ratio, LSM CFB (125 mg single oral dose): 0.04
Right pupil/iris ratio, LSM CFB (125 mg single oral dose): 0.05
Left pupil/iris ratio, LSM CFB (150 mg single oral dose): 0.03
Right pupil/iris ratio, LSM CFB (150 mg single oral dose): 0.05
Left pupil/iris ratio, LSM CFB (175 mg single oral dose): 0.05
Right pupil/iris ratio, LSM CFB (175 mg single oral dose): 0.06
Left pupil/iris ratio, LSM CFB (200 mg single oral dose): 0.08
Right pupil/iris ratio, LSM CFB (200 mg single oral dose): 0.06
